Assay results from ChEMBL document CHEMBL2203130, “Sulfanylphthalonitrile analogues as selective and potent inhibitors of monoamine oxidase B” (Bioorg Med Chem Lett, 2012).

Legend:
[1] = biological target: T1, Amine oxidase [flavin-containing] A (Homo sapiens, UniProt P21397); test: Inhibition of human recombinant MAOA expressed in insect cell microsomes using kynuramine as substrate after 20 mins by fluorescence spectrophotometric analysis; parameters: species or system Microsome
T1 sequence (P21397 whole entry): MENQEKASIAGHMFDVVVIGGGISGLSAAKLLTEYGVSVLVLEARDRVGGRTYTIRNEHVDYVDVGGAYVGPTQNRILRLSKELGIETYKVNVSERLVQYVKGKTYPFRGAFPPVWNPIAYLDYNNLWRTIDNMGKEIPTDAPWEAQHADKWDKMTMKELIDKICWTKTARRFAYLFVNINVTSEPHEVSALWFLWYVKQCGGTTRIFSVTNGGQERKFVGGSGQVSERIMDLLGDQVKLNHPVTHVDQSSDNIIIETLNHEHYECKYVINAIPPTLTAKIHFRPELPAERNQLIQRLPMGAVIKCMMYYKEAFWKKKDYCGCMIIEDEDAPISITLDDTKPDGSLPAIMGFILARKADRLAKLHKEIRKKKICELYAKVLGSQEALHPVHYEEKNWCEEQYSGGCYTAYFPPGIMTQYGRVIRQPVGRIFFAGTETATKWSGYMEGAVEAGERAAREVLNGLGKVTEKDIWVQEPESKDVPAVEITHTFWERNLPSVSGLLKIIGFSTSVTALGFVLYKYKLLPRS
In short: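 Recombinant human MAO-A at 0.0075 mg protein/mL, started with enzyme, in 100 mM potassium phosphate pH 7.4 made isotonic with KCl, 4% DMSO. Inhibitor 0.003–100 µM, kynuramine 45 µM final. 20 min at 37 °C, stopped with NaOH. 4-Hydroxyquinoline read by fluorescence against a calibration curve. IC50 from one-site competition fit, triplicate, mean ± SD.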

[2] = biological target: T2, Amine oxidase [flavin-containing] B (Homo sapiens, UniProt P27338); test: Inhibition of human recombinant MAOB expressed in insect cell microsomes using kynuramine as substrate after 20 mins by fluorescence spectrophotometric analysis; parameters: species or system Microsome
T2 sequence (P27338 whole entry): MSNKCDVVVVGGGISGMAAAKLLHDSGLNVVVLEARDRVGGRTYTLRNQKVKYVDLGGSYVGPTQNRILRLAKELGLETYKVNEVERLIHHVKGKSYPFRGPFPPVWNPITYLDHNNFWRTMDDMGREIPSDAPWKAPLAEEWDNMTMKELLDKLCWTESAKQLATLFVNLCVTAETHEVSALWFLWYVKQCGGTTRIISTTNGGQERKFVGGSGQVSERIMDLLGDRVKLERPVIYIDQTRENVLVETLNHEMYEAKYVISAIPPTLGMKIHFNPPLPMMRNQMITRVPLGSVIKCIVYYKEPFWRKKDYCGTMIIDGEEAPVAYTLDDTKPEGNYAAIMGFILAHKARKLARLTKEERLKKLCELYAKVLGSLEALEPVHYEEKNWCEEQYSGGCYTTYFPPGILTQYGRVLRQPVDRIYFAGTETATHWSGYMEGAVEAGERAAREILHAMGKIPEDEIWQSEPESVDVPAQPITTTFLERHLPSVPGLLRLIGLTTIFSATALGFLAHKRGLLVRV

Homo sapiens [3] = species: Homo sapiens; test: Selectivity index, ratio of Ki for human recombinant MAOA to Ki for human recombinant MAOB
In short: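 Ki values derived from IC50s by the Cheng–Prusoff equation. MAO-A used [S] 45 µM and Km 16.1 µM; MAO-B used [S] 30 µM and Km 22.7 µM. Index is Ki(MAO-A)/Ki(MAO-B).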

Homo sapiens [4] = species: Homo sapiens; test: Selectivity index, ratio of IC50 for human recombinant MAOA to IC50 for human recombinant MAOB
In short: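 Ratio of IC50 for MAO-A to IC50 for MAO-B. Both IC50s from the kynuramine fluorescence assay: MAO-A with 45 µM kynuramine, MAO-B with 30 µM. Each run in triplicate.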

[5] = biological target: T1, Amine oxidase [flavin-containing] A; test: Ratio of compound IC50 to clorgyline IC50 for human recombinant MAOA
[6] = biological target: T2, Amine oxidase [flavin-containing] B; test: Reversible inhibition of human recombinant MAOB expressed in insect cell microsomes using kynuramine as substrate assessed as residual activity at 100 times IC50 preincubated for 30 mins followed by 100 fold dilution measured after 20 mins by fluorescence spectrophotometric analysis relative to control; parameters: species or system Microsome
In short: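 Recombinant human MAO-B (0.75 mg/ml) preincubated 30 min at 37 °C with inhibitor at 0, 10 or 100 × IC50 in pH 7.4 isotonic potassium phosphate with 4% DMSO. Diluted 100-fold with kynuramine to 30 µM substrate and 0.0075 mg/mL enzyme. Then 20 min at 37 °C. Residual 4-hydroxyquinoline formation measured by fluorescence, relative to no-inhibitor control. (R)-deprenyl at 10 × IC50 run as comparator.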

Structure (SMILES)	IC50 [1]	IC50 [2]	Ratio Ki (Homo sapiens [3])	Ratio IC50 (Homo sapiens [4])	Activity [6]	Ratio IC50 [5]
N#Cc1ccc(SCc2ccc(Br)cc2)cc1	129 µM	0.484 µM	163	267		
N#Cc1ccc(OCc2ccccc2)cc1C#N				227		
N#Cc1ccc(OCc2ccccc2)cc1				41		
N#Cc1ccc(SCc2ccc(Cl)cc2)cc1	20.3 µM	0.531 µM	23	38		
N#Cc1ccc(SCc2ccc(F)cc2)cc1	54.7 µM	0.449 µM	75	122		
N#Cc1ccc(SCCc2ccccc2)cc1	54.3 µM	1.81 µM	18	30		
N#Cc1ccc(OCc2ccc(Br)cc2)cc1C#N				134		
N#Cc1ccc(SCc2ccc(Br)cc2)cc1C#N	218 µM	0.025 µM	5330	8720	48%	
COc1ccc(CSc2ccc(C#N)c(C#N)c2)cc1	129 µM	0.067 µM	1180	1920		
N#Cc1ccc(SCc2ccccc2)cc1	42.4 µM	1.58 µM	16	27		
N#Cc1ccc(Sc2ccccc2)cc1	36.9 µM	11.2 µM	2	3.3		

More lines, in order of falling IC50 [1], values ahead:

IC50 [1]	IC50 [2]	Ratio Ki (Homo sapiens [3])	Ratio IC50 (Homo sapiens [4])	Activity [6]	Structure (SMILES)	Ratio IC50 [5]
19 µM	0.079 µM	147	240		N#Cc1ccc(Sc2ccc(Br)cc2)cc1C#N	
18.2 µM	4.28 µM	2.6	4.3		N#Cc1ccc(Sc2ccc(Cl)cc2)cc1	
11.1 µM	0.114 µM	59.6	97		N#Cc1ccc(Sc2ccc(Cl)cc2)cc1C#N	
9.87 µM	4.77 µM	1.3	2.1		N#Cc1ccc(SC2CCCCC2)cc1	
9.02 µM	0.167 µM	33	54		N#Cc1ccc(SCc2ccccc2)cc1C#N	
8.52 µM	0.637 µM	8.2	13		N#Cc1ccc(Sc2ccc(Br)cc2)cc1	
7.19 µM	0.124 µM	35.5	58		N#Cc1ccc(SCCc2ccccc2)cc1C#N	
5.96 µM	0.223 µM	16.3	27		N#Cc1ccc(SC2CCCCC2)cc1C#N	
5.59 µM	0.861 µM	4	6.5		COc1ccc(CSc2ccc(C#N)cc2)cc1	
3.58 µM	2.13 µM	1	1.7		N#Cc1ccc(Sc2ccccc2)cc1C#N	
2.78 µM	0.887 µM	1.9	3.1		N#Cc1ccc(SC2CCCC2)cc1C#N	
2.1 µM	0.034 µM	38	62		N#Cc1ccc(SCc2ccc(F)cc2)cc1C#N	
1.45 µM	0.242 µM	3.7	6		CC(C)CCSc1ccc(C#N)c(C#N)c1	
0.623 µM	0.014 µM	27	45		N#Cc1ccc(SCc2ccc(Cl)cc2)cc1C#N	240
